The test system of assay [1] is HCT-116. The experiment in a line: Cytotoxicity against human HCT116 cells assessed as growth inhibition after 72 hrs by SRB assay. The class given is functional, cell-based. Conditions: HCT-116, 72 h. Summed up:
(§1)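 Cells seeded at 2000–3000 per well and grown 24 h at 37C, then treated in triplicate with compounds dissolved in DMSO over a 40–0.3 range for 72 h. Cells were fixed with 10% TCA for 1 h, stained with 0.4% SRB in 1% acetic acid, washed with 1% acetic acid and air-dried. Bound dye was solubilized in 10 mM Tris base and read at 515 nm. % inhibition and IC50 were calculated against DMSO-only controls.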
On the technique in general: Sulforhodamine B stains cellular protein and so reports cell mass.

The subject of assay [2] is Huh-7. The experiment in a line: Cytotoxicity against human HuH7 cells assessed as growth inhibition after 72 hrs by SRB assay. The format is functional, cell-based. Conditions: Huh-7, 72 h. Summed up:
as §1

The test system of assay [3] is MCF7. The experiment in a line: Cytotoxicity against human MCF7 cells assessed as growth inhibition after 72 hrs by SRB assay. The format is functional, cell-based. Conditions: MCF7, 72 h. Summed up:
as §1

For assay [4], the species on record is Homo sapiens. The experiment in a line: Inhibition of tubulin polymerization (unknown origin).
The subject of assay [5] is Huh-7. The experiment in a line: Growth inhibition of human HuH7 cells at cytotoxic IC100 measured every 10 mins for first 24 hrs and every 30 mins for remaining 48 hrs by RT-CES analysis. The class given is functional, cell-based.
Assay [6] concerns SNU-475. The experiment in a line: Induction of apoptosis in human SNU475 cells assessed as accumulation at subG1 phase at cytotoxic IC100 measured after 72 hrs by propidium iodide staining based flow cytometry. The class given is functional, cell-based. An outline of the steps: (§2)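 After 24, 48 and 72 h, cells were fixed in ice-cold 70% ethanol for 3 h, stained with propidium iodide, and cell-cycle distribution was read on a MUSE Cell Analyzer.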
(In general: A flow cytometer gives signals particle by particle.)

For assay [7], the system named is HepG2. The experiment in a line: Induction of apoptosis in human HepG2 cells assessed as condensed nuclei at cytotoxic IC100 measured after 72 hrs by light microscopic method. The class given is functional, cell-based.
The subject of assay [8] is SNU-475. The experiment in a line: Induction of apoptosis in human SNU475 cells assessed as condensed nuclei at cytotoxic IC100 measured after 48 hrs by DAPI/Annexin-V-Fluos staining based fluorescent microscopic method. The format is functional, cell-based. Summed up: (§3)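 Cells on coverslips were treated after 24 h in culture and stained 48 h later with Annexin-V-Fluos plus DAPI nuclear stain. Cells were then examined by fluorescence microscopy for Annexin V-positive cells with condensed nuclei.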

Assay [9] concerns MRC5. The experiment in a line: Cytotoxicity against human MRC5 cells assessed as growth inhibition after 72 hrs by SRB assay. The format is cell-based. Conditions: Homo sapiens, MRC5, 72 h; read-out: IC50. Summed up: as §1
The subject of assay [10] is SNU-475. The experiment in a line: Induction of apoptosis in human SNU475 cells assessed as accumulation at G2/M phase at cytotoxic IC100 measured after 48 hrs by propidium iodide staining based flow cytometry. The class given is functional, cell-based. Summed up:
as §2

Assay [11] relates to HepG2. The experiment in a line: Induction of apoptosis in human HepG2 cells assessed as PARP cleavage at cytotoxic IC100 measured after 24 hrs by Western blot method. The format is functional, cell-based. Background: Immunoblotting shows a protein as a band on a membrane.
Assay [12] concerns MCF-12A. The experiment in a line: Cytotoxicity against human MCF12A cells assessed as growth inhibition after 72 hrs by SRB assay. The format is cell-based. An outline of the steps:
as §1

The subject of assay [13] is SNU-475. The experiment in a line: Induction of apoptosis in human SNU475 cells assessed as condensed nuclei at cytotoxic IC100 measured after 72 hrs by light microscopic method. The format is functional, cell-based.
For assay [14], the system named is Mahlavu. The experiment in a line: Growth inhibition of human Mahlavu cells at cytotoxic IC100 measured every 10 mins for first 24 hrs and every 30 mins for remaining 48 hrs by RT-CES analysis. The class given is functional, cell-based.
The subject of assay [15] is HepG2. The experiment in a line: Cytotoxicity against human HepG2 cells assessed as growth inhibition after 72 hrs by SRB assay. The format is functional, cell-based. Conditions: HepG2, 72 h. Summed up:
as §1

Assay [16] concerns HepG2. The experiment in a line: Induction of apoptosis in human HepG2 cells assessed as condensed nuclei at cytotoxic IC100 measured after 48 hrs by DAPI/Annexin-V-Fluos staining based fluorescent microscopic method. The format is functional, cell-based. An outline of the steps:
as §3

In assay [17] the test system is HepG2. The experiment in a line: Induction of apoptosis in human HepG2 cells assessed as accumulation at G2/M phase at cytotoxic IC100 measured after 48 hrs by propidium iodide staining based flow cytometry. The format is functional, cell-based. Summed up: as §2
The test system of assay [18] is SNU-475. The experiment in a line: Induction of apoptosis in human SNU475 cells assessed as PARP cleavage at cytotoxic IC100 measured after 24 hrs by Western blot method. The format is functional, cell-based.
Assay [19] concerns SNU-475. The experiment in a line: Growth inhibition of human SNU475 cells at cytotoxic IC100 measured every 10 mins for first 24 hrs and every 30 mins for remaining 48 hrs by RT-CES analysis. The format is functional, cell-based.
For assay [20], the system named is SNU-475. The experiment in a line: Cytotoxicity against human SNU475 cells assessed as growth inhibition after 72 hrs by SRB assay. The class given is functional, cell-based. Conditions: SNU-475, 72 h. An outline of the steps:
as §1

The test system of assay [21] is HepG2. The experiment in a line: Induction of apoptosis in human HepG2 cells assessed as accumulation at subG1 phase at cytotoxic IC100 measured after 72 hrs by propidium iodide staining based flow cytometry. The class given is functional, cell-based. Summed up: as §2
The test system of assay [22] is Mahlavu. The experiment in a line: Cytotoxicity against human Mahlavu cells assessed as growth inhibition after 72 hrs by SRB assay. The format is functional, cell-based. An outline of the steps: as §1
In assay [23] the test system is HepG2. The experiment in a line: Growth inhibition of human HepG2 cells at cytotoxic IC100 measured every 10 mins for first 24 hrs and every 30 mins for remaining 48 hrs by RT-CES analysis. The format is functional, cell-based.

One may read the IC50 as the concentration that inhibits the measured activity by half.

Activity calls are given as the source filed them. No cut-off for these calls is given here.

Turning to `O=C(/C=C/c1cn(-c2ccccc2)nc1-c1ccc2c(c1)OCO2)c1ccccn1`, the figures for the concentration for half-maximal inhibition (IC50) in assay [1], in assay [2] and in [3] were 6.7 µM, 3.4 µM and 4.1 µM, respectively. Further, the inhibition result in assay [4] is “inactive”.
Taken in the same sequence, the figures for `O=C(/C=C/c1cn(-c2ccccc2)nc1-c1ccsc1)c1ccc2c(c1)OCO2` were 12.2 µM, 22.6 µM, 5.3 µM and “inactive”.
For `COc1cc(OC)c(C(=O)/C=C/c2cn(-c3ccccc3)nc2-c2cccnc2)c(OC)c1`, the IC50 in assay [1] was determined as 0.3 µM; in assay [2] it was 0.5 µM; in [9], 1.3 µM; in assay [12], 1.2 µM; in assay [3], 1 µM; in assay [15], 1.4 µM. Moreover, the 50% inhibitory concentration (IC50) worked out at 0.8 µM in assay [20] and 1.1 µM in [22]. Moreover, the “growth inhibition (GI)” value in [5], in assay [14], in [19] and in [23] was “Active” each time. The result in assay [6], in assay [7], in [8], in assay [10], in [11] and in [13] was Active. The outcome in [16], in assay [17], in assay [18] and in [21] was Active. Further, the inhibition result in assay [4] is “inactive”.
Regarding `O=C(/C=C/c1cn(-c2ccccc2)nc1-c1ccc2c(c1)OCO2)c1cccnc1`, the half-inhibitory concentration (IC50) in assay [1] amounted to 3.8 µM; in assay [2], 3.4 µM; in assay [3] it was 2.2 µM. The inhibition entry in [4] is “inactive”.
On the same counts, the results for `O=C(/C=C/c1cn(-c2ccccc2)nc1-c1ccc2c(c1)OCO2)c1ccsc1` are 8.9 µM, 3.2 µM, 4.9 µM and “inactive”.
On the same counts, the results for `O=C(/C=C/c1cn(-c2ccccc2)nc1-c1ccncc1)c1ccccc1` are 3.1 µM, 1.8 µM, 3.4 µM and “inactive”.

The values above are taken from ChEMBL document CHEMBL4004857, “Synthesis and biological evaluation of novel pyrazolic chalcone derivatives as novel hepatocellular carcinoma therapeutics” (Eur J Med Chem, 2017).
